Results from ChEMBL document CHEMBL1145348, “Synthesis and biochemical evaluation of a range of potent benzyl imidazole-based compounds as potential inhibitors of the enzyme complex 17alpha-hydroxylase/17,20-lyase (P450(17alpha))” (Bioorg Med Chem Lett, 2006).
pIC50: −log10 of the molar value.

Assays:
[1] = target: T1, Steroid 17-alpha-hydroxylase/17,20 lyase (Rattus norvegicus, UniProt P11715); assay: Inhibition of rat microsomal 17,20-lyase component of P450-17alpha
T1 sequence (P11715 whole entry): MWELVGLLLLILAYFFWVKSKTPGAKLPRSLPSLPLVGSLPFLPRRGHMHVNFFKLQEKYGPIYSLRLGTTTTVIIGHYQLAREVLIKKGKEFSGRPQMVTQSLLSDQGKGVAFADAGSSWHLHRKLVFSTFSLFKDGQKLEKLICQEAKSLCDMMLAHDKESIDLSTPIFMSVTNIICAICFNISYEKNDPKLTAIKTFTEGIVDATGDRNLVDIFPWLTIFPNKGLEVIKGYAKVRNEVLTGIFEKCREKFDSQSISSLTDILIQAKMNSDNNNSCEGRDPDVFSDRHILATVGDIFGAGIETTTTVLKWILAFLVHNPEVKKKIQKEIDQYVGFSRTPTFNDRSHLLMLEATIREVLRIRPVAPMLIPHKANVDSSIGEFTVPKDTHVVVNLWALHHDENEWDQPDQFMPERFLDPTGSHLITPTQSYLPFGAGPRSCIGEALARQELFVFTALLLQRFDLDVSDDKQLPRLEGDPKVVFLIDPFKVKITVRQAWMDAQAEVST
Outline: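 Rat testicular microsomes (final 0.23 mg/mL protein) incubated at 37 °C for 30 min in 50 mM sodium phosphate pH 7.4 with NADPH generating system and radiolabelled 17α-hydroxyprogesterone (1 μM), inhibitor added in ethanol. Ether extraction, TLC (DCM/ethyl acetate 4:1) with carrier steroids, ³H scintillation counting versus no-inhibitor controls. IC50 from five or more concentrations in triplicate, linear regression of inhibition versus log[I].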

[2] = target: T1, Steroid 17-alpha-hydroxylase/17,20 lyase; assay: Inhibition of rat microsomal 17-alpha-hydroxylase component of P450-17alpha
Outline: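 Microsomal enzyme (final 0.16 mg/mL) preincubated mixture at 37 °C, 15 min reaction in 50 mM sodium phosphate pH 7.4 with NADPH generating system and radiolabelled progesterone (1.5 μM); inhibitor in ethanol. Ether extraction, TLC (DCM/ethyl acetate 7:3) with carrier steroids, ³H counting against uninhibited controls. IC50 from ≥5 concentrations in triplicate by linear regression of inhibition versus log[I].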

SMILES | pIC50 [1] | pIC50 [2]
O=[N+]([O-])c1ccc(Cn2ccnc2)cc1 | 5.14 | 4.60
Oc1ccc(Cn2ccnc2)cc1 | 5.09 | 4.14
FC(F)(F)c1cc(Cn2ccnc2)cc(C(F)(F)F)c1 | 4.71 | 3.61
N#Cc1ccc(Cn2ccnc2)cc1 | 5.12 | 4.40
Clc1ccc(Cn2ccnc2)cc1Cl | 5.68 | 4.91
c1ccc(Cn2ccnc2)cc1 [BENZYLIMIDAZOLE] | 4.41 | 3.67
CC(=O)N1CCN(c2ccc(OCC3COC(Cn4ccnc4)(c4ccc(Cl)cc4Cl)O3)cc2)CC1 (configuration not stated) [KETOCONAZOLE] | 5.78 | 5.42

Now from value to compound:

pIC50 [1] | pIC50 [2] | SMILES
5.48 | 4.65 | Clc1cc(Cl)cc(Cn2ccnc2)c1
5.17 | 4.27 | Brc1ccc(Cn2ccnc2)cc1
5.50 | 4.59 | Brc1cc(Br)cc(Cn2ccnc2)c1
5.06 | 4.30 | Cc1ccc(Cn2ccnc2)cc1
5.02 | 4.15 | Fc1ccc(Cn2ccnc2)cc1F
4.73 | 4.06 | Fc1ccc(Cn2ccnc2)cc1
5.80 | 5.00 | Ic1ccc(Cn2ccnc2)cc1
5.55 | 4.50 | Clc1ccc(Cn2ccnc2)cc1
4.93 | 4.08 | Fc1cc(F)cc(Cn2ccnc2)c1
